Experimental data as given in ChEMBL document CHEMBL3808334, “Synthesis and in vitro evaluation of novel triazine analogues as anticancer agents and their interaction studies with bovine serum albumin” (Eur J Med Chem, 2016).

Legend:
Format in all cases: functional
[1] = Growth inhibition of human BT549 cells assessed as cell growth at 10^-4 M incubated for 48 hrs by sulforhodamine B assay; details: BT-549, 48 h, read-out: Activity
Method in brief: (§1)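 Five-dose assay: five concentrations from 10-fold or ½-log serial dilutions. Cells are plated at 5,000–40,000 per well according to doubling time, grown 24 h, then exposed 48 h at 37 °C, 5% CO₂. Fixed with cold 50% TCA (final addition) for 60 min at 4 °C and stained with 0.4% SRB in 1% acetic acid. Bound dye is solubilized in 10 mM Tris base and read at 515 nm. GI₅₀ is where [(Ti−Tz)/(C−Tz)]×100 = 50, with a time-zero plate as Tz.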

[2] = Growth inhibition of human HCT15 cells incubated for 48 hrs by sulforhodamine B assay; details: HCT-15, 48 h
Method in brief: (§2)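 Cells seeded at 5,000–40,000/well according to doubling time and preincubated 24 h at 37 °C, 5% CO2. Time-zero plates were TCA-fixed. DMSO concentrate was diluted in medium with 50 µg/ml gentamicin to give five concentrations (10-fold or ½ log steps), then exposed 48 h. Cells were TCA-fixed, stained with 0.4% SRB and read at 515 nm. Percent growth was taken against time-zero and control; GI50, TGI and LC50 derived.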

A498 = experiment: Growth inhibition of human A498 cells incubated for 48 hrs by sulforhodamine B assay; details: A498, 48 h; method in brief: as §1
SR [3] = experiment: Growth inhibition of human SR cells assessed as cell growth at 10^-7 M incubated for 48 hrs by sulforhodamine B assay; details: read-out: Activity
[4] = Growth inhibition of human RXF393 cells assessed as cell growth at 10^-5 M incubated for 48 hrs by sulforhodamine B assay; details: RXF 393, 48 h, read-out: Activity
[5] = Growth inhibition of human RPMI8226 cells assessed as cell growth at 10^-4 M incubated for 48 hrs by sulforhodamine B assay; details: RPMI-8226, 48 h, read-out: Activity
EKVX = experiment: Growth inhibition of human EKVX cells assessed as cell growth at 10^-4 M incubated for 48 hrs by sulforhodamine B assay; details: read-out: Activity; method in brief: as §2
[6] = Growth inhibition of human COLO205 cells assessed as cell growth at 10^-4 M incubated for 48 hrs by sulforhodamine B assay; details: COLO 205, 48 h, read-out: Activity; method in brief: as §2
[7] = Growth inhibition of human HCT15 cells assessed as cell growth at 10^-4 M incubated for 48 hrs by sulforhodamine B assay; details: HCT-15, 48 h, read-out: Activity; method in brief: as §2
MDA-MB-435 = experiment: Growth inhibition of human MDA-MB-435 cells assessed as cell growth at 10^-7 M incubated for 48 hrs by sulforhodamine B assay; details: MDA-MB-435, 48 h, read-out: Activity
SK-MEL-2 [8] = experiment: Growth inhibition of human SK-MEL-2 cells assessed as cell growth at 10^-7 M incubated for 48 hrs by sulforhodamine B assay; details: SK-MEL-2, 48 h, read-out: Activity
SK-MEL-28 [9] = experiment: Growth inhibition of human SK-MEL-28 cells assessed as cell growth at 10^-4 M incubated for 48 hrs by sulforhodamine B assay; details: SK-MEL-28, 48 h, read-out: Activity
[10] = Growth inhibition of human OVCAR4 cells assessed as cell growth at 10^-7 M incubated for 48 hrs by sulforhodamine B assay; details: OVCAR-4, 48 h, read-out: Activity
SK-MEL-2 [11] = experiment: Growth inhibition of human SK-MEL-2 cells assessed as cell growth at 10 uM incubated for 48 hrs by sulforhodamine B assay; details: SK-MEL-2, 48 h, read-out: Activity
[12] = Growth inhibition of human MOLT4 cells assessed as cell growth at 10^-8 M incubated for 48 hrs by sulforhodamine B assay; details: MOLT-4, 48 h, read-out: Activity
NCI-H23 [13] = experiment: Growth inhibition of human NCI-H23 cells assessed as cell growth at 10^-6 M incubated for 48 hrs by sulforhodamine B assay; details: NCI-H23, 48 h, read-out: Activity
KM12 = experiment: Growth inhibition of human KM12 cells assessed as cell growth at 10^-6 M incubated for 48 hrs by sulforhodamine B assay; details: KM12, 48 h, read-out: Activity
[14] = Growth inhibition of human SNB19 cells assessed as cell growth at 10^-8 M incubated for 48 hrs by sulforhodamine B assay; details: SNB-19, 48 h, read-out: Activity
SK-MEL-28 [15] = experiment: Growth inhibition of human SK-MEL-28 cells assessed as cell growth at 10^-6 M incubated for 48 hrs by sulforhodamine B assay; details: SK-MEL-28, 48 h, read-out: Activity
[16] = Growth inhibition of human PC3 cells assessed as cell growth at 10^-6 M incubated for 48 hrs by sulforhodamine B assay; details: PC-3, 48 h, read-out: Activity
MCF7 = experiment: Growth inhibition of human MCF7 cells assessed as cell growth at 10^-6 M incubated for 48 hrs by sulforhodamine B assay; details: MCF7, 48 h, read-out: Activity
MDA-MB-231 = experiment: Growth inhibition of human MDA-MB-231 cells assessed as cell growth at 10^-6 M incubated for 48 hrs by sulforhodamine B assay; details: MDA-MB-231, 48 h, read-out: Activity
[17] = Growth inhibition of human HOP62 cells assessed as cell growth at 10^-5 M incubated for 48 hrs by sulforhodamine B assay; details: HOP-62, 48 h, read-out: Activity
NCI-H23 [18] = experiment: Growth inhibition of human NCI-H23 cells assessed as cell growth at 10^-5 M incubated for 48 hrs by sulforhodamine B assay; details: NCI-H23, 48 h, read-out: Activity
[19] = Growth inhibition of human HCT116 cells assessed as cell growth at 10^-5 M incubated for 48 hrs by sulforhodamine B assay; details: HCT-116, 48 h, read-out: Activity; method in brief: as §2
[20] = Growth inhibition of human LOXIMVI cells assessed as cell growth at 10^-5 M incubated for 48 hrs by sulforhodamine B assay; details: LOX IMVI, read-out: Activity
SK-MEL-5 = experiment: Growth inhibition of human SK-MEL-5 cells assessed as cell growth at 10^-5 M incubated for 48 hrs by sulforhodamine B assay; details: SK-MEL-5, 48 h, read-out: Activity
[21] = Growth inhibition of human OVCAR3 cells assessed as cell growth at 10^-5 M incubated for 48 hrs by sulforhodamine B assay; details: OVCAR-3, 48 h, read-out: Activity
SR [22] = experiment: Growth inhibition of human SR cells assessed as cell growth at 10 uM incubated for 48 hrs by sulforhodamine B assay; details: read-out: Activity
[23] = Growth inhibition of human SNB75 cells assessed as cell growth at 10 uM incubated for 48 hrs by sulforhodamine B assay; details: SNB-75, 48 h, read-out: Activity
[24] = Growth inhibition of human leukemia cells incubated for 48 hrs by sulforhodamine B assay; details: Leukemia cell

Clc1ccc(-c2nc(Nc3ccc(-c4nc5ccccc5[nH]4)cc3)nc(N3CCOCC3)n2)cc1
growth at 100 µM [1]: -13%
GI50 ([2]; read-out: GI50): 188 nM
TGI ([2]; read-out: TGI): 412 nM
GI50 ([2]; read-out: pGI50 (converted)): 191 nM
TGI ([2]; read-out: pTGI (converted)): 407 nM
GI50 (A498; read-out: GI50): 1690 nM
TGI (A498; read-out: TGI): 3290 nM
GI50 (A498; read-out: pGI50 (converted)): 1700 nM
TGI (A498; read-out: pTGI (converted)): 3310 nM
growth at 0.1 µM (SR [3]): -5%
growth at 10 µM [4]: -79%
growth at 100 µM [5]: -27%
growth at 100 µM (EKVX): -15%
growth at 100 µM [6]: -44%
growth at 100 µM [7]: -10%
growth at 0.1 µM (MDA-MB-435): 98%
growth at 0.1 µM (SK-MEL-2 [8]): 92%
growth at 100 µM (SK-MEL-28 [9]): -24%
growth at 0.1 µM [10]: 98%
growth at 10 µM (SK-MEL-2 [11]): -71.3%
growth at 0.01 µM [12]: 98%
growth at 1 µM (NCI-H23 [13]): 85%
growth at 1 µM (KM12): 14%
growth at 0.01 µM [14]: 102%
growth at 1 µM (SK-MEL-28 [15]): 84%
growth at 1 µM [16]: 13%
growth at 1 µM (MCF7): -39%
growth at 1 µM (MDA-MB-231): -55%
growth at 10 µM [17]: -77%
growth at 10 µM (NCI-H23 [18]): -66%
growth at 10 µM [19]: -76%
growth at 10 µM [20]: -70%
growth at 10 µM (SK-MEL-5): -94%
growth at 10 µM [21]: -93%
growth at 10 µM (SR [22]): -83.3%
growth at 10 µM [23]: -92.6%
GI50 [24]: 190 nM
TGI [24]: 580 nM
CC50 ([24]; read-out: LC50 (the source's name)): > 100000 nM
